Runt-CBFb FRET – inhibitors of human RUNX1 Runt domain binding to CBFb; Q01196+Q13951; actives 0.46% (n = 220,000); Cerulean-Runt/Venus-CBFb FRET ratio 530/480, 1 h; inhibition, % at 20 µM; AID 1496;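 active = inhibition over about 50% at 20 µM in the single-dose screen, limit read from the data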;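 also: 0% = DMSO wells and 100% = excess unlabeled CBFb competitor control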
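Buffer or medium: Tris pH 7.5 buffer with BSA. Assay system: Cerulean-labeled Runt domain protein. Amount: each fluorescent fusion protein 100 nM. Read-out basis: loss of energy transfer signal. Incubation: 1 h compound exposure, room temperature. Probe or stimulus: Venus-CBFb binding partner, 100 nM. Detection: FRET, excitation 422 nm, emission at 530 and 480 nm.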
Runt-SMMHC FRET – inhibitors of human RUNX1 Runt domain binding to CBFb-SMMHC. inhibition, % at 20 µM. actives 0.74% (n = 220,000). Cerulean-Runt/Venus-CBFb-SMMHC FRET ratio 530/480, 1 h. Q01196+Q13951;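 active = mean inhibition across duplicate retests at 20 µM reaching about 50%, limit read from the data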;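 also: 0% = DMSO wells and 100% = wells with excess untagged CBFb-SMMHC; inhibitors lower the FRET ratio by blocking Runt binding to CBFb-SMMHC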
RanGTP-Impb inh – disruptors of Ran-importin-beta complex formation – biochemical, FRET, CFP-Ran, YFP-importin-beta, homogeneous, primary screen; cell-free CFP-Ran/YFP-importin-beta FRET ratio; inhibition, % (concentration not given with the values); AID 2216; actives 1.1% (n = 300,000);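 active = more than half of the replicate wells show a fall in the fluorescence ratio signal beyond about 16%, limit read from the data, passing the limit was not always enough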;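 also: 0% = DMSO wells and 100% = Ran loaded with GDP instead of GTP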
Wee1 degr inh – human Wee1 degradation inhibition, primary screen; actives 1.2% (n = 220,000); reporter increase, % at 5 µM; P30291; HeLa Luc-Wee1K328M stability, luciferase luminescence; 100% = proteasome inhibitor MG132 effect;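 active = activation above the mean of all tested compounds plus 3 SD, set per screening run, cut at about 8.8% in these data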;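 also: cells exposed to compound for 20 h before luminescence read; 0% = DMSO alone and 100% = MG132 at 30 µM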
AI-2 QS modul – modulators of Vibrio harveyi AI-2 quorum sensing system. actives 0.4% (n = 300,000). activity change, % at 7.5 µM. Vibrio harveyi JMH597 AI-2 luminescence/OD600 ratio, 9 h; stronger effect = lower value; strain lacks LuxN and CqsS sensors; 0 = neutral-control median; in the data active = activity change below about -75%, passing the limit was not always enough;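 also: luminescence divided by OD600 gain over 9 h not by final OD600 alone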
proKLK7 act – proKLK7 (human) activation, primary screen; P49862; purified proKLK7, EDANS-DABCYL substrate fluorescence; 100% is mature enzyme control, 0% vehicle; activation, % at 7 µM; actives 0.9% (n = 370,000); AID 652039;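 active = activation above the mean of all tested compounds plus 3 SD, computed per campaign excluding outliers beyond control limits, cut at about 13% in these data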
Target sequence (P49862 whole entry, looked up): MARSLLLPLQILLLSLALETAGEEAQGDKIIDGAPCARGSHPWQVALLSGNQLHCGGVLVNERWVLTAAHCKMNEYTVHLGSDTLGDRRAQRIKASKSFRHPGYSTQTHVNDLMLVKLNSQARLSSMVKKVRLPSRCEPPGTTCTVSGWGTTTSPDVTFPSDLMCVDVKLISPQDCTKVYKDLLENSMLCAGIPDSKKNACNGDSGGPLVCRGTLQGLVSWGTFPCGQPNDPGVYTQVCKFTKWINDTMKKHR
KLK7 act conf – confirmation of human kallikrein-7 zymogen activators; shares compounds with proKLK7 act; purified proKLK7, EDANS-DABCYL substrate fluorescence; scaled: vehicle 0, mature enzyme 100; activation, % at 7 µM; actives 68% (n = 3,200);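 active = activation, as change over the incubation, above the mean of all tested compounds plus 3 SD, cut at about 13% in these data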
EDANS-DABCYL int – counter-screen for kallikrein-7 activators: EDANS-DABCYL optical interference; shares compounds with proKLK7 act; AID 686952; EDANS-DABCYL substrate fluorescence interference, no enzyme, 4 h; solvent 0%, active enzyme control 100%; actives 80% (n = 3,200); activation, % at 7 µM;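 active = activation above the all-compound mean plus 3 SD, ignoring values outside control-based bounds, cut at about 4.8% in these data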;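 also: value is the 4 h activation minus the activation read at time zero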
K7 EDANS ctr – counter-screen for kallikrein-7 activators: EDANS-DABCYL interference, dose response; shares compounds with proKLK7 act; EDANS-DABCYL peptide fluorescence interference, no enzyme; EC50, µM; actives 20% (n = 250);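 active = compounds that raise the fluorescence signal in this interference counterscreen, with EC50 at or below 10 µM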;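 also: intact quenched peptide substrate alone read at 355 nm excitation and 520 nm emission; signal is fluorescence gain from T0 to T4 after four hours at room temperature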
Active calls of the source: *; u = inconclusive; x = no result given. Sampled rows, rich in hits. Any-hit rate of the full collection: about 2.9%.

SMILES | Runt-CBFb FRET | Runt-SMMHC FRET | RanGTP-Impb inh | Wee1 degr inh | AI-2 QS modul | proKLK7 act | KLK7 act conf | EDANS-DABCYL int | others
COc1cccc(/C=N/Nc2nccnc2Cl)c1O | 1.3 | 3.2 | -3.8 | -3.6 | u | 0.1 | x | x
COc1cc([N+](=O)[O-])ccc1NC(=O)CCCOc1ccccc1 | -2.1 | 2.8 | -1.6 | 3.5 | 5.1 | 0.3 | x | x
CC1(C)Cc2c(sc(NC(=O)c3ccc(S(=O)(=O)N4CCCCCC4)cc3)c2C(N)=O)C(C)(C)N1 | x | x | -1.4 | x | 33.6 | 30.5* | 33.2* | 30.6*
COc1ccc(C(=O)COC(=O)C2CCC(=O)N2)cc1 (configuration not stated) | -1.2 | 2.2 | 2.9 | 6.0 | 10.0 | -0.1 | x | x
COc1cc2c(cc1OC)C(c1ccccc1)N(C(=O)c1ccco1)CC2 (configuration not stated) | 2.0 | -1.3 | 1.0 | x | 34.9 | -0.6 | x | x
CN(C(=O)c1ccncc1)c1nnc(-c2cnccn2)s1 | 1.3 | 1.4 | 1.2 | 0.0 | 0.8 | 32.6* | 77.1* | 82.2*
Cc1cc(OCC(=O)Nc2cc(C(C)(C)C)on2)ccc1[N+](=O)[O-] | x | x | -2.9 | x | 6.5 | -0.2 | x | x
O=C(c1cccc(C(F)(F)F)c1)C1CCCN(C(=O)CCn2cnnn2)C1 (configuration not stated) | 0.4 | -2.2 | 1.0 | -0.7 | 17.1 | -0.2 | x | x
CN(C)c1ccc(C=C(C#N)C(=O)c2ccccc2)cc1Br | x | x | x | x | x | -0.2 | x | x
Cc1ccc(C(=O)NNC(=O)c2ccc(-n3cncn3)c([N+](=O)[O-])c2)cc1 | x | x | 1.0 | x | 24.0 | -0.1 | x | x
Nc1cccc2c1C(=O)N(C(=O)c1ccco1)C2=O | -45.3 | 83.7* | 26.4* | -2.9 | 5.8 | 31.6* | 153.9* | 177.7*
c1ccc(CN2c3ccccc3-c3nc4ccccc4n3C2c2ccccn2)cc1 (configuration not stated) | 5.3 | 4.6 | 0.4 | -2.6 | 29.0 | -8.4 | x | x
CC1CCN(S(=O)(=O)c2ccc3c(c2)N(CC(=O)NCCN2C(C)CCCC2C)C(=O)CS3)CC1 (configuration not stated) | x | x | 8.7 | x | 35.8 | -0.6 | x | x
COc1ccc(/C=C/C(=O)Nc2cccnc2Cl)cc1 | x | x | 1.1 | x | 13.2 | 0.0 | x | x
CNC(=S)NNC(=O)c1cccs1 | 2.3 | 2.0 | 5.2 | 2.0 | -13.8 | 13.3* | 14.4* | 13.0*
CC1(C)Cc2c(sc(NC(=O)c3ccc(S(=O)(=O)N4CCCC4)cc3)c2C#N)C(C)(C)N1 | x | x | -2.1 | x | 13.6 | 38.4* | 140.7* | 154.1*
Cc1cc(NCCCn2ccnc2)n2c(nc3ccccc32)c1C#N | 13.3 | 29.8 | 18.7* | -1.0 | 12.8 | 16.7* | 54.3* | 71.9*
COc1cc(Cn2c3ccc(NC(=O)NCc4ccc(F)cc4)cc3c(=O)n2C)ccc1F | x | x | x | x | x | 2.5 | x | x
CSc1ncnc2ncn(C)c12 | x | x | x | x | x | -0.4 | x | x
Cc1ccc(O)c(C(=O)C=Cc2ccccc2)c1 | x | x | x | x | x | 13.3* | 34.1* | 34.4*
CCc1c(-c2ccccc2)nc2nc(C)c(C)nn12 | -0.2 | -3.9 | 49.8* | -0.3 | 21.7 | 15.0* | -3.6 | -0.1
CC1(C)Cc2ccccc2-c2nc(NCCCO)[nH]c(=O)c21 | -0.1 | 1.3 | 0.3 | -3.1 | 5.2 | 39.2* | -0.8 | -7.8
CCc1cc(=O)oc2c3c(cc(OCC(=O)NCCC(=O)O)c12)OC(C)(C)CC3 | x | x | 0.9 | x | -3.2 | 33.1* | 76.2* | 82.1*
N#CC1=C(N)C(C#N)(C#N)C(c2ccncc2)C2CN(C(=O)OCc3ccccc3)CC=C12 (configuration not stated) | 14.6 | 22.1 | 14.1 | 3.2 | 4.6 | 17.3* | 36.0* | 35.2*
CCOC(=O)C1CCN(c2cc3c(cc2NC(=O)c2cc(OC)ccc2Br)n(C)c(=O)n3C)CC1 | x | x | -19.4 | x | -0.8 | 19.5* | 24.8* | 30.5*

Screening data deposited in PubChem BioAssay by several laboratories.
